{
  "source": "ChEMBL document CHEMBL1800025",
  "about": "(J Med Chem, 2011)",
  "key": {"[1]": {"target": "Dual specificity protein kinase CLK1 (Homo sapiens) (UniProt P49759)", "sequence (P49759 whole entry, looked up)": "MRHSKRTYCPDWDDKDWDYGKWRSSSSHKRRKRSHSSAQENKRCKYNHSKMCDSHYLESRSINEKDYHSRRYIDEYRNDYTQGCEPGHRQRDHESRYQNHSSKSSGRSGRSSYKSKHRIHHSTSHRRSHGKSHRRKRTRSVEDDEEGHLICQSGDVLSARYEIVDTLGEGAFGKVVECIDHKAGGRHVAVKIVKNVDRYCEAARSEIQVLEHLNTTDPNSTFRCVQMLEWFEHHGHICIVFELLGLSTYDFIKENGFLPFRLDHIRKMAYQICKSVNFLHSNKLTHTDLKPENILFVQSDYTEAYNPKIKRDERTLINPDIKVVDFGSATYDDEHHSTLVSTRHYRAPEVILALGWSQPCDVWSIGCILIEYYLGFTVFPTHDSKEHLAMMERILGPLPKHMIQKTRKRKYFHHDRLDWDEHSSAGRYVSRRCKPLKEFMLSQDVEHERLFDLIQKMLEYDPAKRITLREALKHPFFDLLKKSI", "assay": "Inhibition of CLK1-mediated SRp75 protein phosphorylation in TNFalpha-stimulated human HMEC1 cells after 1 hr by Western blot analysis", "format": "cell-based", "method_in_brief": "(§1)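 HMEC-1 cells grown in endothelial medium with 5% FCS at 37 C, 5% CO2. Serum-starved 1 h in basal medium, pretreated 1 h with inhibitor at varying concentrations, then stimulated with 10 ng/mL TNF-alpha. Lysed 2 min after stimulation. Phospho-SRp75 and phospho-SRp55 detected by Western blot with mAb1H4, GAPDH as loading control, quantified by densitometry. At least 3 independent experiments.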"}, "[2]": {"species_on_record": "Sus scrofa", "assay": "Inhibition of pig brain CK1 delta/epsilon using RRKHAAIGpSAYSITA as substrate at 10 uM", "method_in_brief": "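Native CK1δ/ε from porcine brain, assayed in 3-fold diluted buffer C with 25 μM CKS peptide substrate. 15 μM ATP final, 30 C. Activity is percent of uninhibited control after blank subtraction, with DMSO controls. Inhibitor tested over a range of concentrations up to 10 μM.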"}, "[3]": {"target": "Dual specificity protein kinase CLK3 (Homo sapiens) (UniProt P49761)", "sequence (P49761 whole entry, looked up)": "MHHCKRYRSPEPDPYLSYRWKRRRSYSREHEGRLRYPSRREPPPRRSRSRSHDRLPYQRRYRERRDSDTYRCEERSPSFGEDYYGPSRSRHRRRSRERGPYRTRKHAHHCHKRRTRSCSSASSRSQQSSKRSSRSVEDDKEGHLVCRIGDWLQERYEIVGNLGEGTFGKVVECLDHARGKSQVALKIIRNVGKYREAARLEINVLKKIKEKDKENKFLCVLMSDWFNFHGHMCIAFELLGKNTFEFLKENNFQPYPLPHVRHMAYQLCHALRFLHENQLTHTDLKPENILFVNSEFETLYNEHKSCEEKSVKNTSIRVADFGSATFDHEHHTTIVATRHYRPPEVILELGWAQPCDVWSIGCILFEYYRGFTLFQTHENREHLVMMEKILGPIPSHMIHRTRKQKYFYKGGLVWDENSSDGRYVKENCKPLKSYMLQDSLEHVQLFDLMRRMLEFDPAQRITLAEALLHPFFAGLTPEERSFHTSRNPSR", "assay": "Inhibition of CLK3-mediated SRp75 protein phosphorylation in TNFalpha-stimulated human HMEC1 cells after 1 hr by Western blot analysis", "format": "cell-based", "method_in_brief": "as §1"}, "[4]": {"target": "Dual specificity protein kinase CLK1 (Homo sapiens) (UniProt P49759)", "assay": "Inhibition of CLK1 transfected in human HeLa cells assessed as increase in exon inclusion ratio after 24 hrs by RT-PCR analysis", "format": "cell-based", "method_in_brief": "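HeLa cells were transfected with […], with kinase-dead CLK1/K190R as comparator. Inhibitors at varying doses were added 3 h post-transfection, with 0.5% DMSO final in all cultures. Cells were harvested 24 h post-transfection, total RNA was extracted, and E1A splicing products were analysed by RT-PCR. Isoform molar ratios were measured by Bioanalyzer to give the exon inclusion ratio. Three independent samples were used.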"}, "[5]": {"target": "T1, Dual specificity tyrosine-phosphorylation-regulated kinase 3 (Homo sapiens) (UniProt O43781)", "T1 sequence (whole entry)": "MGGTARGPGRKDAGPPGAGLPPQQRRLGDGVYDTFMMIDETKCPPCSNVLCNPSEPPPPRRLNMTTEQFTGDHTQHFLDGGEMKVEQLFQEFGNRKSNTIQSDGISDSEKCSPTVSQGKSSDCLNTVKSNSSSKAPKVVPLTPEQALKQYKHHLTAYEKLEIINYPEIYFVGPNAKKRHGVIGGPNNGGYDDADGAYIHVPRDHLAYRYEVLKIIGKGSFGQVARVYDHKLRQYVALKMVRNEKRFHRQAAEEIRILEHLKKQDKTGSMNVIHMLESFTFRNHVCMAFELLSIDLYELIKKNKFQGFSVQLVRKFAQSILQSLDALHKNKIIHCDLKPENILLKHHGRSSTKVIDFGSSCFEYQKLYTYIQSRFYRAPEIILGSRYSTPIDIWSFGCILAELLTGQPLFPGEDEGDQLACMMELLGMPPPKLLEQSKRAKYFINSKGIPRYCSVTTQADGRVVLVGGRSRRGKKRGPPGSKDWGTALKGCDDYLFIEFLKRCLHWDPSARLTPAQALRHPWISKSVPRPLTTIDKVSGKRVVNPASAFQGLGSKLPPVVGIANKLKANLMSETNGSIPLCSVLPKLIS", "assay": "Inhibition of recombinant DYRK3-mediated SR 9G8 protein phosphorylation at 10 uM after 30 mins by SDS-PAGE followed by autoradiography", "method_in_brief": "(§2)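 Recombinant SR protein 9G8 (87 ng) phosphorylated by each kinase, diluted to equal specific activity toward RS peptide. 15 μM [γ-33P]ATP, 30 min at 30 C, with or without 10 μM inhibitor. Reaction stopped in loading buffer; SDS-PAGE and autoradiography.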"}, "[6]": {"target": "Dual specificity protein kinase CLK1 (Mus musculus, UniProt P22518)", "sequence (P22518 whole entry, the tested form may be a part)": "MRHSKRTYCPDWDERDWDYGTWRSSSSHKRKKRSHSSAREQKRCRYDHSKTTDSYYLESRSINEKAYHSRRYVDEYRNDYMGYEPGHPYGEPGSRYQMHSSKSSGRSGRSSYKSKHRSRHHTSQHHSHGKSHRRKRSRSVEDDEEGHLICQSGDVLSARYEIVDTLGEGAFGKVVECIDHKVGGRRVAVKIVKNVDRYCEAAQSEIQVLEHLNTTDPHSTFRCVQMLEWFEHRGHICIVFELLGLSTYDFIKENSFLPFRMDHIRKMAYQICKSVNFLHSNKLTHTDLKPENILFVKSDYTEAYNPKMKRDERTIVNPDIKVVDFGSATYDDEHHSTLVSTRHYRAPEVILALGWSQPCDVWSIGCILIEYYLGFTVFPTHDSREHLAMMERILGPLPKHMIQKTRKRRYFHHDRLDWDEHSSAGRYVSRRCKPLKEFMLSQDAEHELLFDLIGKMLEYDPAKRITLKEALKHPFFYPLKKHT", "assay": "Inhibition of mouse recombinant GST-tagged CLK1 using GRSRSRSRSRSR as substrate", "method_in_brief": "(§3)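 Mouse GST-fusion CLK1 or CLK3 expressed in E. coli. Assay buffer A (Tris-HCl pH 7.5, MgCl2, EGTA, DTT, heparin) plus 0.15 mg/mL BSA. RS peptide 1 μg/assay, 15 μM ATP final, 30 C. Blank subtracted; activity expressed as percent of activity without inhibitor. DMSO controls. Concentration range up to 10 μM.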"}, "[7]": {"target": "Dual specificity protein kinase CLK3 (Homo sapiens) (UniProt P49761)", "assay": "Inhibition of CLK3-mediated SRp55 protein phosphorylation in TNFalpha-stimulated human HMEC1 cells after 1 hr by Western blot analysis", "format": "cell-based", "method_in_brief": "as §1"}, "[8]": {"target": "Glycogen synthase kinase-3 (Sus scrofa, UniProt B2LUN4+I6LNT8)", "assay": "Inhibition of pig brain GSK-3alpha/beta using YRRAAVPPSPSLSRHSSPHQSpEDEEE as substrate", "method_in_brief": "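Compounds were tested at various concentrations, the highest being 10 μM, with DMSO dilution controls. Blanks were subtracted and activity was expressed as percent of the uninhibited maximum.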"}, "[9]": {"target": "Dual specificity protein kinase CLK3 (Mus musculus, UniProt O35492)", "sequence (O35492 whole entry)": "as the sequence (P49761 whole entry, looked up) above, with L55I, R64H, Y83C, P86S, G99A, T484S counted along it", "assay": "Inhibition of mouse recombinant GST-tagged CLK3 using GRSRSRSRSRSR as substrate", "method_in_brief": "as §3"}, "[10]": {"target": "Dual specificity protein kinase CLK2 (Homo sapiens) (UniProt P49760)", "sequence (P49760 whole entry, looked up)": "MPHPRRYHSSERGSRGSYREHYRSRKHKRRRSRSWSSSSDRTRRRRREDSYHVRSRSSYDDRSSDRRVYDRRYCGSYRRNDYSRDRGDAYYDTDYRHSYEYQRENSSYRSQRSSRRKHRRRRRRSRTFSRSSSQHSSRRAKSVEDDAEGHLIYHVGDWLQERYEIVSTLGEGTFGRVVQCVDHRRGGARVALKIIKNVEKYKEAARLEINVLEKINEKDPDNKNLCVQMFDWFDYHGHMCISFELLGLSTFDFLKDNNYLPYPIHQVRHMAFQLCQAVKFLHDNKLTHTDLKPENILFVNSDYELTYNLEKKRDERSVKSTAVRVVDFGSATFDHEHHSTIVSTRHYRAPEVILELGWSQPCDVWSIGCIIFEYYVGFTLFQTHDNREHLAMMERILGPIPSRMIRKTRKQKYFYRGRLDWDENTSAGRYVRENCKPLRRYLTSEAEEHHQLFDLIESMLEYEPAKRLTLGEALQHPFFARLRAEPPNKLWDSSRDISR", "conditions": "10 uM"}, "[11]": {"target": "Dual specificity tyrosine-phosphorylation-regulated kinase 1A (Rattus norvegicus, UniProt Q63470)", "assay": "Inhibition of rat recombinant GST-tagged DYRK1A using KKISGRLSPIMTEQ as substrate and [gamma32]-ATP after 30 mins by scintillation counting", "method_in_brief": "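GST fusion kinases expressed in E. coli and purified on glutathione-agarose; DYRK1A is rat, DYRK2 is human. Assay buffer A (25 mM Tris-HCl pH 7.5, 10 mM MgCl2, 1 mM EGTA, 1 mM DTT, 50 μg/mL heparin) plus 0.15 mg/mL BSA. Product captured on P81 paper, washed in 1% phosphoric acid, scintillation counted. Activity expressed as percent of uninhibited control.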"}, "[12]": {"target": "Dual specificity protein kinase CLK1 (Homo sapiens) (UniProt P49759)", "assay": "Inhibition of recombinant CLK1-mediated SR 9G8 protein phosphorylation at 10 uM after 30 mins by SDS-PAGE followed by autoradiography", "method_in_brief": "as §2"}, "[13]": {"target": "Dual specificity protein kinase CLK1 (Homo sapiens) (UniProt P49759)", "assay": "Inhibition of CLK1-mediated SRp55 protein phosphorylation in TNFalpha-stimulated human HMEC1 cells after 1 hr by Western blot analysis", "format": "cell-based", "method_in_brief": "as §1"}, "[14]": {"target": "T2, Dual specificity tyrosine-phosphorylation-regulated kinase 2 (Homo sapiens) (UniProt Q92630)", "T2 sequence (whole entry)": "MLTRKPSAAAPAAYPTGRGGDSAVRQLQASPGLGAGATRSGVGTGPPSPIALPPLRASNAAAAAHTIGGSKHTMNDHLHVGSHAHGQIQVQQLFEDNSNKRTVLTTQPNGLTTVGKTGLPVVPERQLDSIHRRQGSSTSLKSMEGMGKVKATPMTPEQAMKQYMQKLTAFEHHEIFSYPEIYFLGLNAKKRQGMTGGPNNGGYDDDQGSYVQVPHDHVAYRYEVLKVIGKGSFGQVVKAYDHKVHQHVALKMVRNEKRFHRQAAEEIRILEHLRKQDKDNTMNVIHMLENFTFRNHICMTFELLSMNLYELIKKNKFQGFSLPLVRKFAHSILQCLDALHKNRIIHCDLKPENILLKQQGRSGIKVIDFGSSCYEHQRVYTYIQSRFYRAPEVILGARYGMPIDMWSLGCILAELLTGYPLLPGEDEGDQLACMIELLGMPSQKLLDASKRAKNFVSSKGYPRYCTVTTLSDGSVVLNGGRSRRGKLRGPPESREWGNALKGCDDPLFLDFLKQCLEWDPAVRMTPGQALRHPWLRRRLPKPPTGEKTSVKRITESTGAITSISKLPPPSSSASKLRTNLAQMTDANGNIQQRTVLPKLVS", "conditions": "10 uM"}, "[15]": {"target": "Dual specificity protein kinase CLK4 (Homo sapiens) (UniProt Q9HAZ1)", "sequence (Q9HAZ1 whole entry, looked up)": "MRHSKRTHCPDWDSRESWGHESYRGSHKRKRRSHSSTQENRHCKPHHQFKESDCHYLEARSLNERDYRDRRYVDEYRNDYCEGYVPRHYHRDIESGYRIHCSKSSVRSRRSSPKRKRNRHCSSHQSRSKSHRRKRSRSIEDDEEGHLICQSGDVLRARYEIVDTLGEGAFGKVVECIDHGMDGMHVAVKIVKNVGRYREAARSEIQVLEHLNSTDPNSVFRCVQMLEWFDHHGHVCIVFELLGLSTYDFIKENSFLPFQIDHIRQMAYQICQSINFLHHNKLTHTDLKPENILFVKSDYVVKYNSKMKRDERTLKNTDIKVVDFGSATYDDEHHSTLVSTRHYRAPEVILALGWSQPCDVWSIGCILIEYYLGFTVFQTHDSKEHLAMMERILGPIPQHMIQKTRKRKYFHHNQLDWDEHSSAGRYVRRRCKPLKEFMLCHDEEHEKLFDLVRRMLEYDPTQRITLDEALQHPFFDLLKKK", "conditions": "10 uM"}},
  "note": "pIC50: −log10 of the molar value. Calls of active or inactive are those of the source. The calls are words filed in the database; no cut-off is given here.",
  "data": [
    {"compound": "O=C1NC(Nc2ccccc2)=N/C1=C\\c1ccc2c(c1)OCO2", "values": [
      {"measurement": "inhibition", "setting": "[1]", "result": "Active"},
      {"measurement": "inhibition", "setting": "[2]", "result": "inactive"},
      {"measurement": "inhibition", "setting": "[3]", "result": "Active"},
      {"measurement": "increase in exon inclusion ratio", "setting": "[4]", "result": "Dose-dependent effect"},
      {"measurement": "inhibition", "setting": "[5]", "result": "Active"},
      {"measurement": "pIC50", "setting": "[6]", "result": 7.82},
      {"measurement": "inhibition", "setting": "[7]", "result": "Active"},
      {"measurement": "IC50", "setting": "[8]", "result": "> 10000", "unit": "nM"},
      {"measurement": "pIC50", "setting": "[9]", "result": "< 5.00"},
      {"measurement": "inhibition", "setting": "[10]", "result": "Active"},
      {"measurement": "pIC50", "setting": "[11]", "result": 7.40},
      {"measurement": "inhibition", "setting": "[12]", "result": "Active"},
      {"measurement": "inhibition", "setting": "[13]", "result": "Active"},
      {"measurement": "inhibition", "setting": "[14]", "result": "Active"},
      {"measurement": "inhibition", "setting": "[15]", "result": "Active"}
    ]}
  ]
}
